MEKK3 PB1 HTS – modulators of MEKK3-MEK5 PB1 binding, primary screen, biochemical, wildtype MEKK3, multiplex bead flow cytometry, Alexa488-MEK5. binding response (% of control), % at 10 µM. 290,000 tested, 1.4% active. Mitogen-activated protein kinase kinase kinase 3 (Homo sapiens), Q99759. bead-based flow cytometry, Alexa488-MEK5 binding to MEKK3; actives lie on both sides; 0 = blocked by unlabeled MEK5, 100 = vehicle;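 active means binding response more than 3 SD above or below the average of its plate-row segment, actives on both sides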;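 further: Alexa488 bead fluorescence after subtracting the streptavidin-only scavenger bead signal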
UBC13 polyUb – UBC13 polyubiquitin chain formation inhibitors, primary screen, biochemical, TR-FRET, uHTS; Ubiquitin-conjugating enzyme E2 N (Homo sapiens), P61088; inhibition, % at 20 µM; 330,000 tested, 0.47% active; AID 485273, 2010; in the data active means inhibition above about 45%, passing the limit was not always enough
Target sequence (P61088 whole entry, looked up): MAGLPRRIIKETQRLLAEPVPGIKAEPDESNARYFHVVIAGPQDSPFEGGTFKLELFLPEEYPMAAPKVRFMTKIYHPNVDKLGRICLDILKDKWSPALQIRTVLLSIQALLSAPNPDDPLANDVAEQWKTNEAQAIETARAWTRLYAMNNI
Apaf-1 inh – inhibitors of human Apaf-1 apoptosome, primary screen, biochemical, DEVD-Rh110 fluorescence, uHTS. Apoptotic protease-activating factor 1 (Homo sapiens), O14727. reconstituted apoptosome caspase-3 activity. inhibition, % at 20 µM. 330,000 tested, 0.71% active. AID 489030, 2010; active means inhibition of at least 40% at 20 µM;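 further: plate controls were DMSO wells for no effect and DEVD-CHO caspase inhibitor wells for full effect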
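detection = Rh110 fluorescence intensity | test system = biochemical Apaf-1 apoptosome reconstitution | also added = cytochrome c and DEVD-Rh110 substrate | schedule = 30 min plus 50 min, RT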
MEKK2 mut-MEK5 – MEK5 binding signal on mutant MEKK2 PB1, primary screen, biochemical, multiplex bead flow cytometry, Alexa488-MEK5. Alexa488-MEK5 binding to MEKK2 mutant. percent response, % at 10 µM. 290,000 tested, 0.35% active. AID 1530, 2009; in the data active means percent response above about 24%, passing the limit was not always enough
MEKK2 WT-MEK5 – modulators of MEK5 binding to wildtype MEKK2, primary screen, biochemical, multiplex bead flow cytometry, Alexa488-MEK5. Alexa488-MEK5 binding to MEKK2 WT; actives lie on both sides. binding response (% of control), % at 10 µM. 290,000 tested, 1.1% active. AID 1531, 2009; in the data active means binding response below about 67% or above about 130%
MEKK2wt confirm – modulators of MEK5 binding to wildtype MEKK2, confirmation, biochemical, single concentration, multiplex bead flow cytometry. shares compounds with MEKK3 PB1 HTS. Alexa488-MEK5 binding to MEKK2 WT; actives lie on both sides. binding response (% of control), % at 10 µM. 5,900 tested, 2.4% active; in the data active means binding response below about 16% or above about 210%; inactive means in between
MEKK2mut-MEK5 – mutant MEKK2 PB1-MEK5 binding signal retest – biochemical, single concentration, multiplex bead flow cytometry, confirmation | shares compounds with MEKK3 PB1 HTS | Alexa488-MEK5 binding to MEKK2 mutant | percent response, % at 10 µM | 5,900 tested, 2% active; in the data active means percent response mostly above about 71%, no sharp cut-off; inactive means mostly below about 38%;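 further: higher means compound restores mutant binding toward wildtype level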
MEKK3 confirm – MEKK3 wild-type PB1 binding to MEK5, inhibitors, confirmation, biochemical, bead multiplex flow cytometry, single concentration, wildtype. shares compounds with MEKK3 PB1 HTS. Alexa488-MEK5 binding to MEKK3; stronger effect = lower value. binding response (% of control), % at 10 µM. 5,900 tested, 1.8% active;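 active means binding response below 72% of control, or above a set upper limit, though filed actives all read lower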;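 further: 100% = DMSO only wells and 0% = binding blocked by excess unlabeled MEK5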
Starred values were filed as active, the others as inactive; [ ] = remark or other dose. Most compounds without a hit are left out; they make up all but 2.9% or so of the library.

What do the screens show for `O=C(CSc1nnc(-c2ccncc2)n1-c1ccc(Cl)cc1)NCc1cccs1`?
MEKK3 PB1 HTS: 124*; UBC13 polyUb: 6; Apaf-1 inh: 5; MEKK2 mut-MEK5: 9; MEKK2 WT-MEK5: 120; MEKK2wt confirm: 102; MEKK2mut-MEK5: -3; MEKK3 confirm: 102

How did C=CCn1c(SCC(=O)N2N=C(c3ccco3)CC2c2ccco2)nnc1-c1ccncc1 (stereo not given) do in these assays?
MEKK3 PB1 HTS: 66*[inhibitor]; UBC13 polyUb: -5; Apaf-1 inh: 0; MEKK2 mut-MEK5: -1; MEKK2 WT-MEK5: 94; MEKK2wt confirm: 113; MEKK2mut-MEK5: 12; MEKK3 confirm: 106

What do the screens show for `Cc1ccc(C)c(C(=O)C(C)OC(=O)CN2C(=O)NC3(CC(C)CC(C)(C)C3)C2=O)c1` (stereo not given)?
MEKK3 PB1 HTS: 102; UBC13 polyUb: 0; Apaf-1 inh: 0; MEKK2 mut-MEK5: 4; MEKK2 WT-MEK5: 103

How did CN(C(=O)c1cccc(C#CC(C)(C)O)c1)C1CCCN(Cc2ccccc2F)C1 (stereo not given) do in these assays?
MEKK3 PB1 HTS: 97; UBC13 polyUb: 6; Apaf-1 inh: -1; MEKK2 mut-MEK5: 3; MEKK2 WT-MEK5: 100

Results for O=C(O)c1cccc(-n2cccc2/C=C2/NC(=O)N(c3ccc(Cl)cc3)C2=O)c1 ?
MEKK3 PB1 HTS: 74*[inhibitor]; MEKK2 mut-MEK5: -7; MEKK2 WT-MEK5: 63*[inhibitor]; MEKK2wt confirm: 76; MEKK2mut-MEK5: -30; MEKK3 confirm: 86

What do the screens show for `Cc1cccc(Nc2nnc(-c3ccc(N4CCOCC4)c([N+](=O)[O-])c3)c3ccccc23)c1`?
MEKK3 PB1 HTS: 131*; UBC13 polyUb: -33; Apaf-1 inh: 24; MEKK2 mut-MEK5: 0; MEKK2 WT-MEK5: 100; MEKK2wt confirm: 88; MEKK2mut-MEK5: -10; MEKK3 confirm: 97

Results for CCOc1ccc(/C=C2\SC(=S)N(Nc3ccccc3)C2=O)cc1OC ?
MEKK3 PB1 HTS: 128*; UBC13 polyUb: -11; Apaf-1 inh: 7; MEKK2 mut-MEK5: -2; MEKK2 WT-MEK5: 66; MEKK2wt confirm: 65; MEKK2mut-MEK5: -16; MEKK3 confirm: 93

Results for CCCC(=O)Nc1ccc(C(=O)Nc2ccc([N+](=O)[O-])cc2OC)cc1 ?
MEKK3 PB1 HTS: 105; UBC13 polyUb: -22; Apaf-1 inh: -2; MEKK2 mut-MEK5: 1; MEKK2 WT-MEK5: 100

What do the screens show for `COc1ccc(C(=O)CSc2nc(-c3ccccn3)nc(C)c2Cl)cc1`?
MEKK3 PB1 HTS: 128*; UBC13 polyUb: 5; Apaf-1 inh: 7; MEKK2 mut-MEK5: 23; MEKK2 WT-MEK5: 114; MEKK2wt confirm: 107; MEKK2mut-MEK5: 6; MEKK3 confirm: 104

How did O=C(Nc1ccc(Cl)c([N+](=O)[O-])c1)ONC1=NCCCCC1 do in these assays?
MEKK3 PB1 HTS: 104; UBC13 polyUb: 5; Apaf-1 inh: -6; MEKK2 mut-MEK5: 4; MEKK2 WT-MEK5: 101

How did O=S(=O)(c1cnccc1N1CCN(CCO)CC1)N1CCCCC1 do in these assays?
MEKK3 PB1 HTS: 108; UBC13 polyUb: 8; Apaf-1 inh: -16; MEKK2 mut-MEK5: 8; MEKK2 WT-MEK5: 111
